Results published in ChEMBL document CHEMBL3588796 (Bioorg Med Chem, 2015).

What was measured:
[1] = target: T1, Kappa-type opioid receptor (Homo sapiens, UniProt P41145); test: Antagonist activity against HA-tagged human recombinant kappa opioid receptor expressed in CHO cells assessed as inhibition of U69,593-induced ERK phosphorylation pre-incubated with compound before U69,593 stimulation for 10 mins relative to control; assay type: cell-based; design: concentration or dose not given beside the values
T1 sequence (P41145 whole entry): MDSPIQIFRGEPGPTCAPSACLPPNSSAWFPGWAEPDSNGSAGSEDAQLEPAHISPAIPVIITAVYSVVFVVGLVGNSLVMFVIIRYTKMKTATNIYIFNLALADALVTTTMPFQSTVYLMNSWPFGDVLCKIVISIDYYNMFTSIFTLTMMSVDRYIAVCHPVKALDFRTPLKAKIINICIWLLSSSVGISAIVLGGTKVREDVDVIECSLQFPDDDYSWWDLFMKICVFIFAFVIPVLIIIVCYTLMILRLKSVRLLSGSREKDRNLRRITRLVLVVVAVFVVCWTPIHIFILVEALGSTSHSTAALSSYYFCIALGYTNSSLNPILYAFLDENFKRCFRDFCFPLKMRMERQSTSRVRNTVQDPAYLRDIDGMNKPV
Procedure, shortened: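 hKOR-CHO cells, 15,000 per well, plated overnight at 37 °C and serum-starved 1 h. Compound added, then 100 nM U69,593 for 10 min at 37 °C. Fixed cells stained overnight at 4 °C for phospho- and total ERK1/2. In-cell western read by infrared imaging at 700/800 nm. Three-parameter nonlinear fit; 2–4 replicates per experiment, n ≥ 3.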

[2] = target: T1, Kappa-type opioid receptor; test: Antagonist activity against human kappa opioid receptor expressed in human U2OS cells co-expressing beta-arrestin2 pre-treated for 15 mins before U69,593 stimulation for 90 mins by DiscoveRx beta-arrestin2 recruitment based PathHunter assay relative to control; assay type: cell-based; design: concentration or dose not given beside the values
Procedure, shortened: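 U2OS-hKOR-βarrestin2 PathHunter cells, 5,000 per well, plated overnight in Opti-MEM with 1% FBS. Antagonist pretreatment 15 min at 37 °C, then 1 μM U69,593 for 90 min at 37 °C. Detection reagent 60 min at room temperature; chemiluminescence read-out. Concentration-response curves fitted by three-parameter regression; n ≥ 3 independent experiments.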

[3] = target: T1, Kappa-type opioid receptor; test: Antagonist activity against HA-tagged human recombinant kappa opioid receptor expressed in CHO cell membranes incubated for 1 hr by [35S]GTPgammaS binding assay; assay type: functional
Mu-type opioid receptor [4] = target: T2, Mu-type opioid receptor (Homo sapiens, UniProt P35372); test: Antagonist activity against mu opioid receptor (unknown origin)
T2 sequence (P35372 whole entry): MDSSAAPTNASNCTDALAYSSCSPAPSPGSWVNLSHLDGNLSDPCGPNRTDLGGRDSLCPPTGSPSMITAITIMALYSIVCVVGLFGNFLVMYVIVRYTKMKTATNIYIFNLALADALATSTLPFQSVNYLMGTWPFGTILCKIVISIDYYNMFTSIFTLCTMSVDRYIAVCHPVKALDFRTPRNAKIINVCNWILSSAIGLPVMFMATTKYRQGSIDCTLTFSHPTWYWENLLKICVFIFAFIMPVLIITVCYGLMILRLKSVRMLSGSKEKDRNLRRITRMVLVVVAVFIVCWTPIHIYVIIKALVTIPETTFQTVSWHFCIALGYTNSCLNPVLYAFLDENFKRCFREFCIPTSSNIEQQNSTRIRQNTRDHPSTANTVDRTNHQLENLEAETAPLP

[5] = target: T3, Delta-type opioid receptor (Homo sapiens, UniProt P41143); test: Antagonist activity against delta opioid receptor (unknown origin)
T3 sequence (P41143 whole entry): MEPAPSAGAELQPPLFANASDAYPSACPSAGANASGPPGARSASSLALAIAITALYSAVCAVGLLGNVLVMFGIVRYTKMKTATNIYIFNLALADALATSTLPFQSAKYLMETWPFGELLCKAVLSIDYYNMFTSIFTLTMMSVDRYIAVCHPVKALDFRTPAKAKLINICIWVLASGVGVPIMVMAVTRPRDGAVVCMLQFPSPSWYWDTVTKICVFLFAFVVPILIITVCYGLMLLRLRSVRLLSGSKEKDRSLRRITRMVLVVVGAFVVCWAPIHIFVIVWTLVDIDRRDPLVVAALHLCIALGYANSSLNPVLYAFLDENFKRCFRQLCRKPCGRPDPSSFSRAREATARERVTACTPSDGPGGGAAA

[6] = target: Kappa-type opioid receptor (Rattus norvegicus, UniProt P34975); test: Displacement of radio-labeled U69,593 from rat kappa opioid receptor expressed in HEK293 cell membranes
Chain of Kappa-type opioid receptor (Rattus norvegicus, UniProt P34975) (P34975 whole entry): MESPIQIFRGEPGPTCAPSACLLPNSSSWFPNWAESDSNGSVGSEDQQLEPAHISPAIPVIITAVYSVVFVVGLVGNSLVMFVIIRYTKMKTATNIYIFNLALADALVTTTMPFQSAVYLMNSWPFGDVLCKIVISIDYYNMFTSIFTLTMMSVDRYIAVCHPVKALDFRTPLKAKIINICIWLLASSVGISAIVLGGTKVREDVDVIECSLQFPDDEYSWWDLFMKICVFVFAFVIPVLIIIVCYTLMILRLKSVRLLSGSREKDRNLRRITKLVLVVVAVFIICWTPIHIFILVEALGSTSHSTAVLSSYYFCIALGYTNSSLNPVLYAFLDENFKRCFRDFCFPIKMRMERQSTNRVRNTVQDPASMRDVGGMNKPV

[7] = target: T3, Delta-type opioid receptor; test: Binding affinity to delta opioid receptor (unknown origin)
Mu-type opioid receptor [8] = target: T2, Mu-type opioid receptor; test: Binding affinity to mu opioid receptor (unknown origin)
[9] = target: T1, Kappa-type opioid receptor; test: Antagonist activity against HA-tagged human recombinant kappa opioid receptor expressed in CHO cells assessed as inhibition of U69,593-induced ERK phosphorylation pre-incubated with compound before U69,593 stimulation for 10 mins; assay type: cell-based
[10] = target: T1, Kappa-type opioid receptor; test: Antagonist activity against human kappa opioid receptor expressed in human U2OS cells co-expressing beta-arrestin2 pre-treated for 15 mins before U69,593 stimulation for 90 mins by DiscoveRx beta-arrestin2 recruitment based PathHunter assay; assay type: cell-based

Cc1ccc(S(=O)(=O)NCc2ccc(C(=O)NCCN(Cc3ccc(Br)cc3)C(C)C)cc2)cc1
inhibition [1]: > 86% | inhibition [2]: > 86%

Cc1cc(C)c(S(=O)(=O)N2CCc3cc(C(=O)NCCN(Cc4ccccc4)C(C)C)ccc3C2)c(C)c1
inhibition [1]: > 86% | inhibition [2]: > 86%

Cc1cc(C)c(S(=O)(=O)N2CCc3cc(C(=O)NCCN(Cc4ccc(F)cc4)C(C)(C)C)ccc3C2)c(C)c1
inhibition [1]: > 86% | inhibition [2]: > 86%

Cc1ccc(S(=O)(=O)NCc2ccc(C(=O)NCC3CCCN(Cc4ccccc4)C3)cc2)cc1 (stereo not given)
IC50 ([3]; read-out: IC50): > 18 µM

Cc1cc(C)c(S(=O)(=O)N2CCc3cc(C(=O)NCCN(Cc4ccc(Br)cc4)C(C)(C)C)ccc3C2)c(C)c1
inhibition [1]: > 86% | inhibition [2]: > 86%

CCc1ccc(S(=O)(=O)N2CCc3cc(C(=O)NCCN(Cc4ccc(Br)cc4)C(C)C)ccc3C2)cc1
inhibition [1]: > 86% | inhibition [2]: > 86%

Cc1ccc(S(=O)(=O)N2CCc3cc(C(=O)NCCN(Cc4ccc(Br)cc4)C(C)(C)C)ccc3C2)cc1
inhibition [1]: > 86% | inhibition [2]: > 86%

Cc1ccc(S(=O)(=O)N2CCc3cc(C(=O)NCCN(Cc4ccc(F)cc4)C(C)C)ccc3C2)cc1
inhibition [1]: > 86% | inhibition [2]: > 86%

Cc1ccc(S(=O)(=O)NCc2ccc(C(=O)NCCN(Cc3ccccc3)C(C)C)cc2)cc1
IC50 (Mu-type opioid receptor [4]): > 24 µM | IC50 [5]: > 32 µM | inhibition [1]: > 86% | inhibition [2]: > 86% | Ki [6]: 0.05 µM | Ki [7]: 1.09 µM | Ki (Mu-type opioid receptor [8]): 0.306 µM

Cc1ccc(S(=O)(=O)N(C)Cc2ccc(C(=O)N(C)CCN(Cc3ccccc3)C(C)C)cc2)cc1
IC50 ([3]; cho): Not Active | IC50 [9]: Not Active | IC50 [10]: Not Active

Oc1ccc2c3c1O[C@H]1c4[nH]c5c(c4C[C@@]4(O)[C@@H](C2)N(CC2CC2)CC[C@]314)C[C@@]1(O)[C@H]2Cc3ccc(O)c4c3[C@@]1(CCN2CC1CC1)[C@H]5O4
inhibition [1]: > 86% | inhibition [2]: > 86%

CCc1ccc(S(=O)(=O)N2CCc3cc(C(=O)NCCN(Cc4ccccc4)C(C)(C)C)ccc3C2)cc1
inhibition [1]: > 86% | inhibition [2]: > 86%

Cc1ccc(S(=O)(=O)N2CCc3cc(C(=O)NCCN(Cc4ccc(F)cc4)C(C)(C)C)ccc3C2)cc1
inhibition [1]: > 86% | inhibition [2]: > 86%

Cc1ccc(S(=O)(=O)N2CCc3cc(C(=O)NCCN(Cc4ccccc4)C(C)(C)C)ccc3C2)cc1
inhibition [1]: > 86% | inhibition [2]: > 86% | Ki [6]: 0.037 µM | Ki [7]: 2.33 µM | Ki (Mu-type opioid receptor [8]): 1.75 µM

Cc1ccc(S(=O)(=O)N2CCc3cc(C(=O)NCCN(Cc4ccc(Cl)cc4)C(C)(C)C)ccc3C2)cc1
inhibition [1]: > 86% | inhibition [2]: > 86% | Ki [6]: 0.053 µM | Ki [7]: > 10 µM | Ki (Mu-type opioid receptor [8]): > 10 µM

Cc1ccc(S(=O)(=O)NCc2ccc(C(=O)NC3CCN(Cc4ccccc4)C3)cc2)cc1 (stereo not given)
IC50 ([3]; read-out: IC50): > 18 µM

Cc1ccc(S(=O)(=O)N2CCc3cc(C(=O)NCCN(Cc4ccc(Br)cc4)C(C)C)ccc3C2)cc1
inhibition [1]: > 86% | inhibition [2]: > 86% | Ki [6]: 0.073 µM | Ki [7]: 5.19 µM | Ki (Mu-type opioid receptor [8]): 8.17 µM

Cc1ccc(S(=O)(=O)NCc2ccc(C(=O)NCCN3Cc4ccccc4C3)cc2)cc1
IC50 ([3]; read-out: IC50): > 18 µM

Cc1ccc(S(=O)(=O)N2CCc3cc(C(=O)NCCN(Cc4ccc(Cl)cc4)C(C)C)ccc3C2)cc1
inhibition [1]: > 86% | inhibition [2]: > 86%
